Runt-SMMHC FRET = blocks binding of human RUNX1 Runt domain to CBFb-SMMHC; Cerulean-Runt/Venus-CBFb-SMMHC FRET ratio 530/480, 1 h; inhibition, % at 20 µM; Q01196+Q13951; actives 0.74% (n = 220,000);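 active = mean inhibition across duplicate retests at 20 µM reaching about 50%, limit read from the data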;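 note: 0% = DMSO wells and 100% = wells with excess untagged CBFb-SMMHC; inhibitors lower the FRET ratio by blocking Runt binding to CBFb-SMMHC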
RanGTP-Imp inh = inhibitors of RanGTP-importin-beta interaction, primary screen, biochemical, FRET, CFP-Ran, YFP-importin-beta, homogeneous; cell-free CFP-Ran/YFP-importin-beta FRET ratio; inhibition, % (no concentration beside the values); actives 1.1% (n = 300,000);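 active = more than half of the replicate wells show a fall in the fluorescence ratio signal beyond about 16%, limit read from the data, passing the limit was not always enough; inconclusive = exactly half of the replicate wells pass the set limit; inactive = fewer than half of replicates pass the limit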;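 note: 0% = DMSO wells and 100% = Ran loaded with GDP instead of GTP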
14-3-3 Bad inh = disrupts binding of bovine 14-3-3 zeta to phospho-Bad peptide. P63103. inhibition, % at 21.7 µM. actives 0.71% (n = 220,000). TR-FRET 14-3-3zeta/Dy647-pBad peptide displacement, 1 h;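 active = inhibition above about 70%, limit read from the data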;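 note: 0% = full 14-3-3 plus peptide FRET controls and 100% = background without 14-3-3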
Hck Nef HTS = inhibitors of human Hck kinase activated by Nef | Recombinant Hck-YEEI plus Nef, Z-Lyte FRET kinase assay | inhibition, % at 20 µM | actives 0.68% (n = 220,000) | AID 463187;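 active = Hck-Nef kinase inhibition above about 50%, limit read from the data; inactive = inhibition below that limit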;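 note: 0% = DMSO with Hck plus Nef and 100% = Hck alone without Nef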
Target sequence (P08631 whole entry, looked up): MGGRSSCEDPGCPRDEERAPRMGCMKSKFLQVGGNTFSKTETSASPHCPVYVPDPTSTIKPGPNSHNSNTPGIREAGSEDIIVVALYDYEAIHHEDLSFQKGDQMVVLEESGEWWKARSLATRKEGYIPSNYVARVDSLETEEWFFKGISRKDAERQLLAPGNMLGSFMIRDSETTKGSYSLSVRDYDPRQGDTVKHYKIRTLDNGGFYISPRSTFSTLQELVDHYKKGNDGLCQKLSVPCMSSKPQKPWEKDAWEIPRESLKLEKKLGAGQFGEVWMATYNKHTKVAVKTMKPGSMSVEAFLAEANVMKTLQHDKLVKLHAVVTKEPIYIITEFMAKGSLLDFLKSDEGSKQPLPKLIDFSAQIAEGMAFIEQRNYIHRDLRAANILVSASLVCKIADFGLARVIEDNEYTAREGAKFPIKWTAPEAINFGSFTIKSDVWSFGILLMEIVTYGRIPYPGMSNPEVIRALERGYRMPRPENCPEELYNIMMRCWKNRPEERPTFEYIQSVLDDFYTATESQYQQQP
TbHK1 inh = T. brucei hexokinase 1 inhibition; inhibition, % at 10 µM; actives 0.11% (n = 220,000); recombinant TbHK1, G6PDH-coupled NADH A340; AID 1430;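 active = inhibition of 50% or more in the single-dose primary screen; inactive = inhibition below 50%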
Runt-CBFb FRET = blocks binding of human RUNX1 Runt domain to CBFb | Q01196+Q13951 | Cerulean-Runt/Venus-CBFb FRET ratio 530/480, 1 h | inhibition, % at 20 µM | actives 0.46% (n = 220,000);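 active = inhibition over about 50% at 20 µM in the single-dose screen, limit read from the data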;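 note: 0% = DMSO wells and 100% = excess unlabeled CBFb competitor control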
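Measured by: fluorescence energy transfer, 422 nm excitation, 530/480 nm emission; test system: Cerulean-tagged RUNX1 Runt domain (FRET donor) fusion protein; buffer or medium: Tris pH 7.5 buffer with BSA; compound: one dose, 20 µM compound, 1% DMSO; times: two 1 h room-temperature incubations shielded from light; benchmarks: unlabeled CBFb 5 µM, positive control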
Runt-CBFb TRFRET = Runt-CBFb binding inhibition | shares compounds with Runt-CBFb FRET | TR-FRET RUNX1 Runt domain-CBFb binding | inhibition, % at 20 µM | actives 20% (n = 480); in the data active = inhibition above about 40%
* = called active by the depositor; ? = inconclusive; / = not tested or not shown. Most compounds without a hit are left out; they make up all but 2.2% or so of the library.

SMILES	Runt-SMMHC FRET	RanGTP-Imp inh	14-3-3 Bad inh	Hck Nef HTS	TbHK1 inh	Runt-CBFb FRET	Runt-CBFb TRFRET
CS(=O)(=O)Nc1ccc(C(=O)N2CC(=O)Nc3ccccc32)cc1	/	8	/	/	/	/	/
N#C/C(=C\c1ccco1)C(=O)Nc1cccc2ncccc12	29	9	-4	10	-68	61*	-7
O=C1C2C3C=CC(CO)(O3)C2C(=O)N1c1ccccc1-c1ccccc1 (stereo not given)	68*	/	8	5	2	61*	70*
Clc1ccc(-c2nc3ccncc3[nH]2)cc1	20	?	6	5	1	59*	-10
Cc1[nH]c2ccccc2c1C1=NNC(=Nc2ccc(F)cc2)SC1	47	/	3	1	-17	53*	-2
Cc1ccc2nc(Cl)c(C3CC(c4cccs4)=NN3S(C)(=O)=O)cc2c1 (stereo not given)	14	-1	-9	-2	34	0	/
Clc1cccc(Nc2c3c(nc4ncnn24)CCC3)c1	-1	0	3	2	1	54*	3
C=CCn1c(SCC(=O)NCC)nc2sc3c(c2c1=O)CCC3	/	0	/	/	/	/	/
CNC(=O)/C(C#N)=C/c1c(N(Cc2ccccc2)Cc2ccccc2)nc2c(C)cccn2c1=O	115*	1	15	-1	-17	62*	-14
O=C(Cc1cccs1)NC(Cc1c[nH]c2ccccc12)C(=O)O (stereo not given)	/	1	/	/	/	/	/
CC1Sc2ccc(S(=O)(=O)CCC(=O)NC3CCCC(C)C3C)cc2NC1=O (stereo not given)	/	-1	/	/	/	/	/
COc1cc(C)c(NC(=O)C(=S)NCCc2ccccc2)cc1C	34	-2	-7	29	-1	51*	15
COC(=O)c1ccc(C(=O)OC)c(N)c1	110*	/	-2	86*	-10	68*	43*
CC1CC/C(=N/Nc2ccccc2)C(=O)N1 (stereo not given)	1	-3	12	-1	-38	51*	14
O=C1NCCCC2c3c(cc(Br)c(O)c3Br)OC12N1CCCCC1 (stereo not given)	47	3	-7	3	-12	50*	63*
CN1CCc2c(sc(NC(=O)c3ccc(C(=O)c4ccccc4)cc3)c2C(N)=O)C1	/	2	/	/	/	/	/
C/C(=N\NC(=O)c1ccc2c(c1)OCO2)c1ccc(O)cc1	-1	-1	-1	-11	-20	-1	/
Cc1cc(C)c2oc(=O)cc(CN3CCOCC3)c2c1	-2	2	-1	1	-7	-3	/
COc1ccc(N(CC(=O)Nc2ccccc2F)S(=O)(=O)c2ccc(C)c([N+](=O)[O-])c2)cc1	10	1	6	0	1	-1	/
CCOC(=O)c1cc2c(=O)n3ccccc3nc2n(Cc2ccco2)c1=NC(=O)c1cccc(OC)c1	86*	33*	-4	30	-7	99*	55*
COC(=O)c1ccc(C(=O)OC)c(NC(=O)Oc2ccccc2)c1	132*	14	-2	58*	-14	66*	36
Cc1ccc(NC(=S)N2CCN(Cc3ccccc3)CC2)cc1	2	0	-16	25	-5	-2	/
NS(=O)(=O)c1ccc(NC(=S)NCc2ccccc2)cc1	28	5	-3	3	8	52*	6
CC(C)N1CCc2c(sc(N)c2C#N)C1	142*	68*	-18	/	/	59*	-3
CC(C)CN(C(=O)COC(=O)CCc1nc2ccccc2s1)c1c(N)n(Cc2ccccc2)c(=O)[nH]c1=O	/	-1	/	/	/	/	/
CCc1ccccc1NC(=O)C1CCCN1C(=O)Nc1ccc(C)cc1 (stereo not given)	/	-1	/	/	/	/	/
CCCOC(=O)C1=C(C)NC2=C(C(=O)CC(C)(C)C2)C1c1cccnc1 (stereo not given)	127*	?	-1	33	-8	63*	-15
COc1ccc(S(=O)(=O)N(C(C)=O)c2ccc3oc(=O)sc3c2)cc1	58*	0	10	0	0	67*	16

Screening data as filed in PubChem BioAssay.
